Consider 12 molecules from ChEMBL document CHEMBL3091399, “Protease inhibitors from Microcystis aeruginosa bloom material collected from the Dalton Reservoir, Israel” (J Nat Prod, 2013).

The source made the active and inactive calls. The rule behind the calls is not given here. *1 amine or outer side, *2 acyl side, *3 side chain or, on linkers, in order; H or OH if unused. Where a SMILES comes first, the peptide text is derived from it. Bridges are numbered along the chain shown (N, C = ends). [ ]: non-standard residue; d: D form. hTyr = N[C@@H](CCc1ccc(O)cc1)C(=O)O; NMeA = CN[C@@H](C)C(=O)O; CO = O=C([*:1])[*:2]

The target in assay [1] is T1, Trypsin (Homo sapiens, UniProt P07477+P07478+P35030). Nature of the assay: Inhibition of trypsin (unknown origin) using benzoyl-L-arginine-p-nitroanilide hydrochloride as substrate preincubated at 45.5 uM for 5 mins before substrate addition measured after 30 mins. Format: protein assay. An outline of the steps: (§1)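 Trypsin stock 1 mg/mL in 0.05 M Tris-HCl/100 mM NaCl/1 mM CaCl2, pH 7.5. Substrate in 1:9 DMSO/Tris buffer. Samples from 1 mg/mL DMSO stocks. Enzyme and sample are preincubated in buffer at 37 °C for 5 min. Substrate is then added and kinetics are read at 405 nm, 37 °C, for 30 min. Percent inhibition is taken against a DMSO vehicle control.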

Assay [2] addresses T2, Prothrombin (Homo sapiens, UniProt P00734). The assay can be described thus: Inhibition of thrombin (unknown origin) using z-Gly-Pro-Arg-4MbetaNA-acetate as substrate preincubated at 45.5 uM for 20 mins before substrate addition measured after 20 mins. An outline of the steps: (§2)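 Thrombin stock 0.5 mg/mL in 0.2 M Tris-HCl, pH 8. Substrate stock 0.5 mg/mL in water. Test samples from 1 mg/mL DMSO stocks. Enzyme and sample are preincubated in buffer at 25 °C for 20 min. Substrate is then added and kinetics are read at 405 nm, 25 °C, for 20 min. Percent inhibition is taken against a DMSO-only control.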

The target in assay [3] is T2, Prothrombin. Nature of the assay: Inhibition of thrombin (unknown origin) using z-Gly-Pro-Arg-4MbetaNA-acetate as substrate preincubated for 20 mins before substrate addition measured after 20 mins. The procedure, abridged: as §2
Assay [4] addresses T1, Trypsin. Nature of the assay: Inhibition of trypsin (unknown origin) using benzoyl-L-arginine-p-nitroanilide hydrochloride as substrate preincubated for 5 mins before substrate addition measured after 30 mins. Format: protein assay. The procedure, abridged: as §1

Turning to `NC(=O)[C@@H]1C[C@@H]2CC[C@H](O)C[C@@H]2N1C(=O)[C@@H](Cc1ccc(O)cc1)NC(=O)[C@H](O)Cc1ccc(O)cc1`, the inhibition entry in assay [1] and in assay [2] was “inactive” each time.
By IC50 is commonly meant the point on the concentration scale where inhibition reaches its midpoint. A high value points to lower potency. In the case of `N=C(N)NCCCCNC(=O)[C@@H]1C[C@@H]2CC[C@@H](O)C[C@@H]2N1C(=O)[C@H](Cc1ccccc1)NC(=O)[C@@H](O)Cc1ccc(O)c(Cl)c1`, the results for the IC50 in assay [3] and in assay [4] were 15.5 µM and 30.8 µM, respectively.
Consider `NC(=O)[C@@H]1C[C@@H]2CC[C@H](O)C[C@@H]2N1C(=O)[C@@H](Cc1ccccc1)NC(=O)[C@H](O)Cc1ccc(O)cc1`, for which the inhibition entry in assay [1] and in assay [2] was “inactive” in each case.
For `CC[C@H](C)[C@@H]1NC(=O)[C@H](NC(=O)N[C@@H](CCCNC(=N)N)C(=O)O)CCCCNC(=O)[C@H](Cc2ccccc2)NC(=O)[C@H](C)N(C)C(=O)[C@H](CCc2ccc(O)cc2)NC1=O` ({Arg-CO}-[dK]I[hTyr][NMeA]F; lactam 1-C), the inhibition entry in assay [1] and in assay [2] was “inactive” each time.
On to `CC[C@H](C)[C@@H]1NC(=O)[C@H](Cc2ccccc2)N(C)C(=O)[C@H]([C@@H](C)CC)N2C(=O)[C@H](CC[C@H]2O)NC(=O)[C@H](CCCNC(=N)N)NC(=O)[C@@H](NC(=O)[C@H](O)COS(=O)(=O)O)[C@@H](C)OC1=O`, for which, in assay [4], the inhibition entry was “Active”.
Still for that read-out and setting: the entry for `CC[C@H](C)[C@@H]1NC(=O)[C@H](Cc2ccccc2)N(C)C(=O)[C@H]([C@@H](C)CC)N2C(=O)[C@H](CC[C@H]2OC)NC(=O)[C@H](CCCNC(=N)N)NC(=O)[C@@H](NC(=O)[C@H](O)COS(=O)(=O)O)[C@@H](C)OC1=O` is “Active”.
For `CC(C)C[C@@H](NC(=O)[C@H](O)Cc1cc(Cl)c(O)c(Cl)c1)C(=O)N1[C@H](C(=O)NCCCCNC(=N)N)C[C@@H]2CC[C@@H](OS(=O)(=O)O)C[C@@H]21`, in assay [2], the inhibition result is “inactive”. The molecule also displayed an IC50 in assay [4] of 7.3 µM.
`CC[C@H](C)[C@@H]1NC(=O)[C@H](Cc2ccccc2)N(C)C(=O)[C@H]([C@@H](C)CC)N2C(=O)[C@H](CC[C@H]2O)NC(=O)[C@H](CCCNC(=N)N)NC(=O)[C@@H](NC(=O)[C@@H](COS(=O)(=O)O)OS(=O)(=O)O)[C@@H](C)OC1=O`: the inhibition entry in assay [4] is “Active”.
As for `N=C(N)NCCCCNC(=O)[C@@H]1C[C@@H]2CC[C@@H](O)C[C@@H]2N1C(=O)[C@H](Cc1ccccc1)NC(=O)[C@H](O)Cc1ccc(O)c(Cl)c1`, in assay [2], the inhibition entry is “inactive”. Further, the concentration for half-maximal inhibition (IC50) in assay [4] is 19 µM.
Turning to `CC(C)C[C@@H](NC(=O)[C@H](O)Cc1ccc(O)c(Cl)c1)C(=O)N1[C@H](C(=O)NCCCCNC(=N)N)C[C@@H]2CC[C@@H](OS(=O)(=O)O)C[C@@H]21`, the inhibition entry in assay [2] was “inactive”. This molecule also displayed a half-inhibitory concentration (IC50) in assay [4] of 9.5 µM.
For `CC[C@H](C)[C@@H]1NC(=O)[C@H](Cc2ccccc2)N(C)C(=O)[C@H]([C@@H](C)CC)N2C(=O)[C@H](CC[C@H]2OC)NC(=O)[C@H](CCCNC(=N)N)NC(=O)[C@@H](NC(=O)[C@@H](COS(=O)(=O)O)OS(=O)(=O)O)[C@@H](C)OC1=O`, the inhibition entry in assay [4] was “Active”.
For `C=C(C)C(O)CC/C(C)=C/CN(CCCC(C(=O)[O-])[N+](C)(C)C)C(=N)N` (stereo not given), the inhibition result in assay [1] and in assay [2] was “inactive” each time.
